ChEMBL document CHEMBL4007402 (J Med Chem, 2017)

Key:
[1] = target: Epidermal growth factor receptor (Homo sapiens) (UniProt P00533); experiment: Inhibition of recombinant TEL-fused EGFR (unknown origin) expressed in mouse BAF3 cells assessed as growth inhibition after 72 hrs by CellTiter-Glo or CCK-8 assay; type: cell-based
How it was run: (§1)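 Isogenic murine BaF3 cells transformed with TEL-fused kinases, whose proliferation depends on the fused kinase, were used. Parental BaF3 cells served as the general selectivity counter-screen. The anti-proliferative read-out was reported as GI50.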

[2] = target: Mast/stem cell growth factor receptor Kit (Homo sapiens) (UniProt P10721); experiment: Inhibition of recombinant TEL-fused c-KIT (unknown origin) expressed in mouse BAF3 cells assessed as growth inhibition after 72 hrs by CellTiter-Glo or CCK-8 assay; type: cell-based; how it was run: as §1
[3] = target: Platelet-derived growth factor receptor beta (Homo sapiens) (UniProt P09619); experiment: Inhibition of recombinant TEL-fused PDGFR-beta (unknown origin) expressed in mouse BAF3 cells assessed as growth inhibition after 72 hrs by CellTiter-Glo or CCK-8 assay; type: cell-based; how it was run: as §1
[4] = target: Epithelial discoidin domain-containing receptor 1 (Homo sapiens, UniProt Q08345); experiment: Inhibition of human GST-tagged DDR1 catalytic domain expressed in baculovirus expression system by LanthaScreen assay
[5] = target: Receptor-type tyrosine-protein kinase FLT3 (Homo sapiens) (UniProt P36888); experiment: Inhibition of recombinant TEL-fused FLT3 (unknown origin) expressed in mouse BAF3 cells assessed as growth inhibition after 72 hrs by CellTiter-Glo or CCK-8 assay; type: cell-based; how it was run: as §1
[6] = target: Platelet-derived growth factor receptor alpha (Homo sapiens) (UniProt P16234); experiment: Inhibition of recombinant TEL-fused PDGFR-alpha (unknown origin) expressed in mouse BAF3 cells assessed as growth inhibition after 72 hrs by CellTiter-Glo or CCK-8 assay; type: cell-based; how it was run: as §1
[7] = target: Mitogen-activated protein kinase 14 (Homo sapiens, UniProt Q16539); experiment: Inhibition of full-length recombinant human GST-tagged p38alpha expressed in Escherichia coli by Z'-LYTE assay
[8] = Growth inhibition of mouse BAF3 cells after 72 hrs by CellTiter-Glo or CCK-8 assay; type: cell-based; how it was run: as §1
[9] = target: T1, Cytoplasmic tyrosine-protein kinase BMX (Homo sapiens) (UniProt P51813)
T1 sequence (whole entry): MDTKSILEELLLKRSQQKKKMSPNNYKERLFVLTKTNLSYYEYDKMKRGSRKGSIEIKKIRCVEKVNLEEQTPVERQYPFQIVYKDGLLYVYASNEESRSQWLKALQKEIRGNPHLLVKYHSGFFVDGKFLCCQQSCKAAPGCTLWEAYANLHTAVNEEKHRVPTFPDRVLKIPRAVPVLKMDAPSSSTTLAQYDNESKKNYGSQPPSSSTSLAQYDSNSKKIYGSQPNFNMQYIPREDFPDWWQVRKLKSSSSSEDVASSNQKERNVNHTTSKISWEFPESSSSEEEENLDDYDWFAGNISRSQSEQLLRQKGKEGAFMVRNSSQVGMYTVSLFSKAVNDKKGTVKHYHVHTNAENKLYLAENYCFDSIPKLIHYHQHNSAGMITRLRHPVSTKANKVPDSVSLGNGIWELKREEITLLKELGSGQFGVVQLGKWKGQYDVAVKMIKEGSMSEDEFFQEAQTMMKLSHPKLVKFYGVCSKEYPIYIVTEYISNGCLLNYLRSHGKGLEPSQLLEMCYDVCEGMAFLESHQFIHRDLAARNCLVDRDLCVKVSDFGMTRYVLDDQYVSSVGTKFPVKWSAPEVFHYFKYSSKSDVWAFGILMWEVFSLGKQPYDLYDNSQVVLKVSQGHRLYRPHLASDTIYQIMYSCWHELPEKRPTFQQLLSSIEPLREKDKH

[10] = target: T2, Tyrosine-protein kinase JAK3 (Homo sapiens) (UniProt P52333); experiment: Inhibition of recombinant TEL-fused JAK3 (unknown origin) expressed in mouse BAF3 cells assessed as growth inhibition after 72 hrs by CellTiter-Glo or CCK-8 assay; type: cell-based; how it was run: as §1
T2 sequence (whole entry): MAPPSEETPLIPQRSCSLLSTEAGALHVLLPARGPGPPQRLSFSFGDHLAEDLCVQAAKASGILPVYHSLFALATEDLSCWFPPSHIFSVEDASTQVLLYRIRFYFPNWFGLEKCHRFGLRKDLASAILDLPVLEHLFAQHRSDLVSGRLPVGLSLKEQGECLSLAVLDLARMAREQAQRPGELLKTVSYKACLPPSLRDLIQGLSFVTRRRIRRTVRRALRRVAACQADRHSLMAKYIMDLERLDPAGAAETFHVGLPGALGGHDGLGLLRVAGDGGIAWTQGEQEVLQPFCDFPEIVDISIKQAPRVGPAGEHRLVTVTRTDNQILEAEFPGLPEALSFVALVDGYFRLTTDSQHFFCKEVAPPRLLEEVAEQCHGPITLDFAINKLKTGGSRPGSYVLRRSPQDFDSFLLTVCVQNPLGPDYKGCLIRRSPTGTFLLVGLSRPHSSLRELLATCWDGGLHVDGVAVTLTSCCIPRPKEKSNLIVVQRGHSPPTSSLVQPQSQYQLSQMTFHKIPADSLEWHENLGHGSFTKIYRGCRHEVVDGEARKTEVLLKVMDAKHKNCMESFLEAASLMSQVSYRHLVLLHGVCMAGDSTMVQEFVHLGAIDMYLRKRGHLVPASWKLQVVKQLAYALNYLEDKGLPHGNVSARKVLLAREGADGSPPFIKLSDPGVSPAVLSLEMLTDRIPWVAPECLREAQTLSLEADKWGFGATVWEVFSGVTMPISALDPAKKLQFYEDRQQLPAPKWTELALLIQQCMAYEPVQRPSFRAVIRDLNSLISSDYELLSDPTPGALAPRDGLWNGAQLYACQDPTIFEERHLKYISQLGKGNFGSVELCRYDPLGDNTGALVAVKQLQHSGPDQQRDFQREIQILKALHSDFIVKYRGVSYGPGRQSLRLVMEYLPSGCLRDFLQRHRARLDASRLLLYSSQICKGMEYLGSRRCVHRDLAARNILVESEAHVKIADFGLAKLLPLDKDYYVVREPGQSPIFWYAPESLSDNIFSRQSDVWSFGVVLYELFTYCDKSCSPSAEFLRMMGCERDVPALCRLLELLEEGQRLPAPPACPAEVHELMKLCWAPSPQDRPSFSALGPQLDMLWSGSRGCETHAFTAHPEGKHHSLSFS

[11] = target: Tyrosine-protein kinase ABL1 (Homo sapiens) (UniProt P00519); experiment: Inhibition of recombinant TEL-fused ABL (unknown origin) expressed in mouse BAF3 cells assessed as growth inhibition after 72 hrs by CellTiter-Glo or CCK-8 assay; type: cell-based; how it was run: as §1
[12] = target: Tyrosine-protein kinase BTK (Homo sapiens, UniProt Q06187); experiment: Inhibition of full-length recombinant human His-tagged BTK expressed in baculovirus expression system using Poly(4:1 Glu, Tyr) as substrate after 1 hr by ADP-Glo kinase assay
[13] = target: Tyrosine-protein kinase Blk (Homo sapiens) (UniProt P51451); experiment: Inhibition of recombinant TEL-fused BLK (unknown origin) expressed in mouse BAF3 cells assessed as growth inhibition after 72 hrs by CellTiter-Glo or CCK-8 assay; type: cell-based; how it was run: as §1
Sequence of Tyrosine-protein kinase Blk (Homo sapiens) (P51451 2-505 limits assumed): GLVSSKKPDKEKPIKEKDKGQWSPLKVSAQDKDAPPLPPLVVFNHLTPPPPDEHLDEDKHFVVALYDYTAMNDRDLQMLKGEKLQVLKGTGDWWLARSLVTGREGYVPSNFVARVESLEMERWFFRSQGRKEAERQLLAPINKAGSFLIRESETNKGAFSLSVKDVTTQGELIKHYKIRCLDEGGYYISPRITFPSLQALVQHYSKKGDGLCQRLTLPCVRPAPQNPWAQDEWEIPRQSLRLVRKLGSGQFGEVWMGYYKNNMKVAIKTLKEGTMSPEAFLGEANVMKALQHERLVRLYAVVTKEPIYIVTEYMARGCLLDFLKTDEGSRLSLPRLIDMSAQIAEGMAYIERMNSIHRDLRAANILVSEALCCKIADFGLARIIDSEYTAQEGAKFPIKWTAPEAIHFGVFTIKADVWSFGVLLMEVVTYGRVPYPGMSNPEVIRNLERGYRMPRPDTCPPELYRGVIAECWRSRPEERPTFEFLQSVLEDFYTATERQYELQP

Sequence of Platelet-derived growth factor receptor beta (Homo sapiens) (P09619 whole entry, the tested form may be a part): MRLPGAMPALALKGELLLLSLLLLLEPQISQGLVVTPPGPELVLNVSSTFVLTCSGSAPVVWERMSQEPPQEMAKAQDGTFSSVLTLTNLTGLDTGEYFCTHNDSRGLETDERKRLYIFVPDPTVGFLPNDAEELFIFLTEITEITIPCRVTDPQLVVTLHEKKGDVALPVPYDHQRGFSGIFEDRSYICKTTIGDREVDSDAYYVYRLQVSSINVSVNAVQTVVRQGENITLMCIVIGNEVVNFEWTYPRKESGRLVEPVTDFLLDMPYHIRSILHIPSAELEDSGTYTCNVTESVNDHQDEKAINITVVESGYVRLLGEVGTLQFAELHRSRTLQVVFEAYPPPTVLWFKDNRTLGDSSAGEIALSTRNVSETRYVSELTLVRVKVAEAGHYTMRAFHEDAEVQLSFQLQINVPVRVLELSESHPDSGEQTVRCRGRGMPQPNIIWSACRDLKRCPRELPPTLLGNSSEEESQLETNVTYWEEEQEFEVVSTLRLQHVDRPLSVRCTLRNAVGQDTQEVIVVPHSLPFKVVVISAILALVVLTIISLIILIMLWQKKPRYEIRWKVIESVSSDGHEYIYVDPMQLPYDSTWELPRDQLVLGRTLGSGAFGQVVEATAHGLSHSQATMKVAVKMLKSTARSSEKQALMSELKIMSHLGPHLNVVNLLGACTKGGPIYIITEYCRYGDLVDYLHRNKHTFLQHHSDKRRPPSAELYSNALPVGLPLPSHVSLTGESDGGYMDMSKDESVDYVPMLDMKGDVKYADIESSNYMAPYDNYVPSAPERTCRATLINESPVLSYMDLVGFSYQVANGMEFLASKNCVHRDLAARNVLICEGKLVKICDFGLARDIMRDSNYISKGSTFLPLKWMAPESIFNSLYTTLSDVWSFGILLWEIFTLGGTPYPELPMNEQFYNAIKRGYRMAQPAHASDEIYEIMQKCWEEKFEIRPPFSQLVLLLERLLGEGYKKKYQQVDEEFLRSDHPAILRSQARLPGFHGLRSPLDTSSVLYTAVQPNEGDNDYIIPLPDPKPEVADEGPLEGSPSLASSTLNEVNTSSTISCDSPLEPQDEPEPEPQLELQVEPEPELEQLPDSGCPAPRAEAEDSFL
Sequence of Epidermal growth factor receptor (Homo sapiens) (P00533 whole entry, the tested form may be a part): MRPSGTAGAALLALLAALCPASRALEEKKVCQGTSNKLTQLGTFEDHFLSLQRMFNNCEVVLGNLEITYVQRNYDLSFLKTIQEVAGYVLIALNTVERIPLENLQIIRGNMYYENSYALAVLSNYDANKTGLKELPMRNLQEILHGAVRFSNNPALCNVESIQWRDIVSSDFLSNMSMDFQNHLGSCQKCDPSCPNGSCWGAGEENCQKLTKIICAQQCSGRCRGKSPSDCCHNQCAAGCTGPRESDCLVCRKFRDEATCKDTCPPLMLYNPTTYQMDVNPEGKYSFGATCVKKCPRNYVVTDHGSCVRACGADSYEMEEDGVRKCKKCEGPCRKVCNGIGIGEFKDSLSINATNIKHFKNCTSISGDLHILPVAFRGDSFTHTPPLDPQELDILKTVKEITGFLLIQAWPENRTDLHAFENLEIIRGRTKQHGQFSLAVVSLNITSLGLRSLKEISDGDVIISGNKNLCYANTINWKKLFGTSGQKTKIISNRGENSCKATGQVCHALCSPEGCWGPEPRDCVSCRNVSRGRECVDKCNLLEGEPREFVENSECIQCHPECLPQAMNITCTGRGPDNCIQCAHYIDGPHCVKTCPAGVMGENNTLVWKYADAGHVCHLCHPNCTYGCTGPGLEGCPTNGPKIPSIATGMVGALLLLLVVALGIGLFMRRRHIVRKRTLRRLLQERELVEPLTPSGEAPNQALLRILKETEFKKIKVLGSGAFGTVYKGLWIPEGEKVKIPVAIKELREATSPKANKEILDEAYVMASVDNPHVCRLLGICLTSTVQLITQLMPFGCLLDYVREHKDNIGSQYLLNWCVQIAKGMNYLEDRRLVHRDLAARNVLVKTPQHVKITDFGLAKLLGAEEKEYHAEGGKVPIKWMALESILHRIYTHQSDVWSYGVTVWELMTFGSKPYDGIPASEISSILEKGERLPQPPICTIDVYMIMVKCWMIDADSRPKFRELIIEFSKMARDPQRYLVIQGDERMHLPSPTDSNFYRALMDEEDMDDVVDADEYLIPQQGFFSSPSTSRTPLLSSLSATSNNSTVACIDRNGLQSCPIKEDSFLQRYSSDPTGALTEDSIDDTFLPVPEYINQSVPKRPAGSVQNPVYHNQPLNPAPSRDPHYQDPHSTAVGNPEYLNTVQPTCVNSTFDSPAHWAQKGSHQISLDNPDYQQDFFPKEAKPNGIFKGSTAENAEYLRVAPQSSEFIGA
Sequence of Platelet-derived growth factor receptor alpha (Homo sapiens) (P16234 whole entry, the tested form may be a part): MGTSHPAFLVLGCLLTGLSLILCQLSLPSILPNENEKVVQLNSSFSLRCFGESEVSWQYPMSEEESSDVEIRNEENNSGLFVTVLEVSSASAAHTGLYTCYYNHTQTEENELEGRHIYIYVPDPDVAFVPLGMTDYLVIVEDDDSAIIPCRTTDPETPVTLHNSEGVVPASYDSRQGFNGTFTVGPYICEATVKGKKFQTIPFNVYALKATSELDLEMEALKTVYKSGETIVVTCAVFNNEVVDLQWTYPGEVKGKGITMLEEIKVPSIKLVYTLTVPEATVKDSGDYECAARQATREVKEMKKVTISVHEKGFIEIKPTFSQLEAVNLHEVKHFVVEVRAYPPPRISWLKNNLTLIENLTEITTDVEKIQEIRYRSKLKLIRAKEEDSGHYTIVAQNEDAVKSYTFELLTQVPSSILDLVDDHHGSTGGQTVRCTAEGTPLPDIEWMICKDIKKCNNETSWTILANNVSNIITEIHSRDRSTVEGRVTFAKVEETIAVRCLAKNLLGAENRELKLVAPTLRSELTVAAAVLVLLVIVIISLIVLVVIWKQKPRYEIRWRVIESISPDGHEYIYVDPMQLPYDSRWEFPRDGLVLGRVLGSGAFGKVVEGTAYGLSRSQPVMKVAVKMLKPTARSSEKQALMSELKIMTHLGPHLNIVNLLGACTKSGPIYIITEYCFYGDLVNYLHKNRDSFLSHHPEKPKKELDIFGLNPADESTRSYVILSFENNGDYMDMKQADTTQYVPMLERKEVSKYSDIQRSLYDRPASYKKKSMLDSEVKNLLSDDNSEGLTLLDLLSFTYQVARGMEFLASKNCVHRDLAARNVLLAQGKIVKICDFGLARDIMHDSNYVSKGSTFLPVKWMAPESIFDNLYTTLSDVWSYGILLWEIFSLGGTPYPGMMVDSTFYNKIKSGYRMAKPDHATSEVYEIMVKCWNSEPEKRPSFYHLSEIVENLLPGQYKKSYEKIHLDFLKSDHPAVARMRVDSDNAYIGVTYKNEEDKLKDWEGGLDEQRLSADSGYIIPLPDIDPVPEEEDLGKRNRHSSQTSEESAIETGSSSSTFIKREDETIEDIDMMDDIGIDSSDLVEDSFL
Sequence of Receptor-type tyrosine-protein kinase FLT3 (Homo sapiens) (P36888 whole entry, the tested form may be a part): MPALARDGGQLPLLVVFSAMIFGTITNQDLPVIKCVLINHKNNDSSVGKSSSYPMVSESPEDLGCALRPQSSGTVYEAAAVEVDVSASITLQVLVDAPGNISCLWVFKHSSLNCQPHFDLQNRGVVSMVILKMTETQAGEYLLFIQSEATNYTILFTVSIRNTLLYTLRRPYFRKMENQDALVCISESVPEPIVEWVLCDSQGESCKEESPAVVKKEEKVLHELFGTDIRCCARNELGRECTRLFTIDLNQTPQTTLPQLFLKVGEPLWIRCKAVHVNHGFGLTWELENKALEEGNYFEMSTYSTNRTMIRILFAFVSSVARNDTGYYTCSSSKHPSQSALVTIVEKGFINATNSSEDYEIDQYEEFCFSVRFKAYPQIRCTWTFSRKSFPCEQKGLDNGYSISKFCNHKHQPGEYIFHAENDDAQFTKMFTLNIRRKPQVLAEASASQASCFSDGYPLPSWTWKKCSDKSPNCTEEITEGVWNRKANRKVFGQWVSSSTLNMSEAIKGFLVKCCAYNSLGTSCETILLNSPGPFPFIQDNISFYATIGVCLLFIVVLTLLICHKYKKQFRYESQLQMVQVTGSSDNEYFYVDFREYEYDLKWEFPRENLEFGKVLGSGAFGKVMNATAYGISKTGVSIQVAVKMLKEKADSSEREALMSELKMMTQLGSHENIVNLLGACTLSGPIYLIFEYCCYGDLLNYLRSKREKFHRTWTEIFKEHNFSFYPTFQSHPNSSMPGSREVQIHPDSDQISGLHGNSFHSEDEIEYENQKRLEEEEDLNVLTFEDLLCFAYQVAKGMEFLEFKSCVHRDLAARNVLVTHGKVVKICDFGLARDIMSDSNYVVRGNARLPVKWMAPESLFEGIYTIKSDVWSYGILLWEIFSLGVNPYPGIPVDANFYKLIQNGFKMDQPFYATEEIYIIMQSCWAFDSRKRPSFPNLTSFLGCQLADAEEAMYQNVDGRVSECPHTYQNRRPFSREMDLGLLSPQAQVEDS

GI50 [1]	GI50 [2]	GI50 [3]	IC50 [4]	GI50 [5]	GI50 [6]	IC50 [7]	GI50 [9]	GI50 [10]	GI50 [11]	IC50 [12]	GI50 [13]	SMILES	GI50 at 72 h [8]
> 10000 nM	2800 nM	790 nM	212 nM	> 10000 nM	370 nM	89 nM	610 nM	> 10000 nM	2510 nM	> 10000 nM	–	CCC(=O)Nc1cc(Nc2ncc(C(=O)Nc3cc(NC(=O)c4cc(OC)c(OC)c(OC)c4)ccc3C)c(NC)n2)ccc1C	> 10000 nM
> 10000 nM	380 nM	130 nM	–	> 10000 nM	99 nM	–	13 nM	> 10000 nM	118 nM	–	5900 nM	C=CC(=O)Nc1cc(Nc2ncc(C(=O)Nc3cc(NC(=O)c4cccc(C(F)(F)F)c4)ccc3C)c(NC)n2)ccc1C	> 10000 nM
> 10000 nM	170 nM	59 nM	–	8600 nM	45 nM	–	85 nM	8300 nM	44 nM	–	6500 nM	CCC(=O)Nc1cc(Nc2ncc(C(=O)Nc3cc(NC(=O)c4cccc(C(F)(F)F)c4)ccc3C)c(NC)n2)ccc1C	> 10000 nM
